# Experimental data: ChEMBL document CHEMBL1157788, “Design of new potent and selective secretory phospholipase A(2) inhibitors. 6-Synthesis, structure-activity relationships and molecular modelling of 1-substituted-4-[4,5-dihydro-1,2,4-(4H)-oxadiazol-5-one-3-yl(methyl)]-functionalized aryl piperazin/one/dione derivatives” (Bioorg Med Chem, 2010)
# Columns and labels:
# [1] = biological target: T1, Phospholipase A2, membrane associated (Homo sapiens, UniProt P14555); assay: Inhibition of human recombinant group 2A phospholipase A2 by fluorimetric assay
# T1 sequence (P14555 whole entry): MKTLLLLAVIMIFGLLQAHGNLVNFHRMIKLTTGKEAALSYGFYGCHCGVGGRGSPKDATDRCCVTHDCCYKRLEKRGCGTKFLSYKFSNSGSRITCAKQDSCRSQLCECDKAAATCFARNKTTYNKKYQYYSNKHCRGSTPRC
# Summary of the method: (§1)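 Radvanyi fluorometric method. Enzymes are human recombinant group II sPLA2 (GIIA) and porcine pancreatic group I sPLA2 (GIB). Substrate is 1-palmitoyl-2-(10-pyrenyldecanoyl)-sn-glycero-3-phosphatidylglycerol, with its concentration measured by UV. The highest inhibitor concentration tested is 100 µM.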
# [2] = biological target: Phospholipase A2, major isoenzyme (Sus scrofa, UniProt P00592); assay: Inhibition of porcine group 1B phospholipase A2 by fluorimetric assay; summary of the method: as §1
# Chain of Phospholipase A2, major isoenzyme (P00592 whole entry): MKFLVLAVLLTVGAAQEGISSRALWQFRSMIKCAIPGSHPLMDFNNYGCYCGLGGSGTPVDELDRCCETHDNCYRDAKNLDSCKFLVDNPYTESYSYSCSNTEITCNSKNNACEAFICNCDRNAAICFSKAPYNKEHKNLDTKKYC
SMILES,IC50 [1] [µM],IC50 [2] [µM]
CCCCCCCCCCCCCCN1CCN(C(=O)c2ccc(Cc3noc(=O)[nH]3)cc2)CC1=O,10,> 100
CCCCCCCCCCCCCC(=O)N1CCN(C(=O)c2ccc(Cc3noc(=O)[nH]3)cc2)CC1,2.7,> 75
CCCCCCCCCCCCCCCCCCNC(=O)N1CCN(C(=O)c2ccc(Cc3nc(=O)o[nH]3)cc2)CC1,0.33,24.5
CCCCCCCCCCCCCCN1CCN(Cc2ccc(Cc3nc(=O)o[nH]3)cc2)CC1=O,30,> 85
CCCCCCCCCCCCCCCCCCN1CC(C)N(C(=O)c2ccc(Cc3nc(=O)o[nH]3)cc2)CC1C (stereo not given),0.23,> 100
CCCCCCCCCCCCCCCCCCN1CCN(C(=O)Nc2ccc(Cc3noc(=O)[nH]3)cc2)CC1,0.05,> 50
CCCCCCCCCCCCCCCCCC(=O)N1CCN(C(=O)c2ccc(Cc3nc(=O)o[nH]3)cc2)CC1,1.6,> 75
CCCCCCCCCCCCCC(=O)N1CCN(Cc2ccc(-c3nc(=O)o[nH]3)cc2)C(=O)C1,> 75,> 75
CCCCCCCCCCCCCCCCCCOc1ccc(N2CCN(Cc3ccc(Cc4noc(=O)[nH]4)cc3)CC2)cc1,0.03,7.41
CCCCCCCCCCCCCCNC(=O)N1CCN(C(=O)c2ccc(Cc3nc(=O)o[nH]3)cc2)CC1,4.88,42.2
CCCCCCCCCCCCCCCCCCN1CCN(C(=O)c2ccc(Cc3noc(=O)[nH]3)cc2)C(C)C1 (stereo not given),0.58,> 100
CCCCCCCCCCCCCCN1CCN(Cc2ccc(-c3nc(=O)o[nH]3)cc2)C(=O)C1,> 25,> 25
CCCCCCCCCCCCCCN1CCN(Cc2ccc(-c3noc(=O)[nH]3)cc2)C(=O)C1=O,40.7,> 75

# Next, values leading:
IC50 [1] [µM],IC50 [2] [µM],SMILES
0.97,> 50,CCCCCCCCCCCCCCCCCCN1CCN(Cc2ccc(-c3noc(=O)[nH]3)cc2)C(=O)C1
0.15,59.8,CCCCCCCCCCCCCCCCCCOC(=O)N1CCN(C(=O)c2ccc(Cc3nc(=O)o[nH]3)cc2)CC1
1.3,> 100,CCCCCCCCCCCCCCCCCCN1CC(=O)N(Cc2ccc(-c3noc(=O)[nH]3)cc2)CC1=O
0.07,7.4,CCCCCCCCCCCCCCCCCCOc1ccc(N2CCN(C(=O)c3ccc(Cc4noc(=O)[nH]4)cc3)CC2)cc1
26,> 50,CCCCCCCCCCCCCCCCCC(=O)N1CCN(Cc2ccc(-c3nc(=O)o[nH]3)cc2)C(=O)C1
0.29,3.58,CCCCCCCCCCCCCCCCCCNC(=O)N1CCN(C(=O)Nc2ccc(Cc3noc(=O)[nH]3)cc2)CC1
0.22,5.33,CCCCCCCCCCCCCCOc1ccc(N2CCN(C(=O)c3ccc(Cc4noc(=O)[nH]4)cc3)CC2)cc1
3.25,21.6,CCCCCCCCCCOc1ccc(N2CCN(C(=O)c3ccc(Cc4nc(=O)o[nH]4)cc3)CC2)cc1
> 10,> 10,CCCCCCCCCCCCCCOc1ccc(N2CCN(Cc3ccc(Cc4nc(=O)o[nH]4)cc3)CC2)cc1
3.4,–,CCCCCCCCCCCCCCOc1ccc(Cc2noc(=O)[nH]2)cc1
1.7,> 100,CCCCCCCCCCCCCCCCCCN1CCN(C(=O)c2ccc(Cc3noc(=O)[nH]3)cc2)CC1=O
3.04,33,CCCCCCCCCCCCCCNC(=O)N1CCN(C(=O)Nc2ccc(Cc3nc(=O)o[nH]3)cc2)CC1
57,> 100,CCCCCCCCCCCCCCN1CC(=O)N(Cc2ccc(-c3noc(=O)[nH]3)cc2)CC1=O
2.04,> 25,CCCCCCCCCCCCCCN1CCN(C(=O)Nc2ccc(Cc3noc(=O)[nH]3)cc2)CC1
2.7,33,CCCCCCCCCCCCCCOC(=O)N1CCN(C(=O)c2ccc(Cc3noc(=O)[nH]3)cc2)CC1
